Data taken from ChEMBL document CHEMBL4689842, “EUbOPEN Chemogenomics Library wave 1” (2021).

Test system: HEK-293T
Assay: Multiplex assay against HEK293T;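 as to Population Tubulin-Different-Phenotype (%): share of the cells with healthy nuclei that show this phenotype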
Format: toxicity, cell-based
Conditions: human
Procedure, shortened: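 Per cents of healthy-nucleus cells form the tubulin, mitochondrial-mass and membrane-permeability phenotype values. Live cells were stained at seeding with Hoechst33342, BioTracker Green Microtubule Cytoskeleton Dye, MitoTracker Red and Annexin V Alexa Fluor 680. After compound addition they were imaged on a CQ1 microscope at 37°C and 5% CO2, and CellPathfinder machine-learning gating split them into Hoechst high-intensity objects or normal cells, normal cells into healthy, pyknosed or fragmented nuclei, and pyknosed cells into mitotic or apoptotic.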

[1] = 12 h, 1 µM, compound concentration 1 uM, replicate 1
[2] = 12 h, 1 µM, compound concentration 1 uM, replicate 2
[3] = 12 h, 10 µM, compound concentration 10 uM, replicate 1
[4] = 12 h, 10 µM, compound concentration 10 uM, replicate 2
[5] = 24 h, 1 µM, compound concentration 1 uM, replicate 1
[6] = 24 h, 1 µM, compound concentration 1 uM, replicate 2
[7] = 24 h, 10 µM, compound concentration 10 uM, replicate 1
[8] = 24 h, 10 µM, compound concentration 10 uM, replicate 2
[9] = 48 h, 1 µM, compound concentration 1 uM, replicate 1
[10] = 48 h, 1 µM, compound concentration 1 uM, replicate 2
[11] = 48 h, 10 µM, compound concentration 10 uM, replicate 1
[12] = 48 h, 10 µM, compound concentration 10 uM, replicate 2

## CCn1c(-c2nonc2N)nc2cnc(Oc3cccc(NC(=O)c4ccc(OCCN5CCOCC5)cc4)c3)cc21 [GSK-269962A]
[1]
  Population Apoptotic (%): 44%
  Population Fragmented Nuclei (%): 14%
  Population Healthy Nuclei (%): 26%
  Population Hoechst High Intensity Objects (%): 17%
  Population Membrane Permeable-Phenotype (%): 3%
  Population Mitochondria Different-Phenotype (%): 75%
  Population Mitotic Cells (%): 55%
  Population Normal (%): 82%
  Population Pyknosed Nuclei (%): 58%
  Population Tubulin-Different-Phenotype (%): 55%
  Total Cell Count: 262
[2]
  Population Apoptotic (%): 12%
  Population Fragmented Nuclei (%): 8%
  Population Healthy Nuclei (%): 44%
  Population Hoechst High Intensity Objects (%): 6%
  Population Membrane Permeable-Phenotype (%): 5%
  Population Mitochondria Different-Phenotype (%): 21%
  Population Mitotic Cells (%): 87%
  Population Normal (%): 93%
  Population Pyknosed Nuclei (%): 46%
  Population Tubulin-Different-Phenotype (%): 21%
  Total Cell Count: 251
[3]
  Population Apoptotic (%): 61%
  Population Fragmented Nuclei (%): 7%
  Population Healthy Nuclei (%): 20%
  Population Hoechst High Intensity Objects (%): 12%
  Population Membrane Permeable-Phenotype (%): 1%
  Population Mitochondria Different-Phenotype (%): 98%
  Population Mitotic Cells (%): 38%
  Population Normal (%): 87%
  Population Pyknosed Nuclei (%): 72%
  Population Tubulin-Different-Phenotype (%): 100%
  Total Cell Count: 284
[4]
  Population Apoptotic (%): 54%
  Population Fragmented Nuclei (%): 4%
  Population Healthy Nuclei (%): 13%
  Population Hoechst High Intensity Objects (%): 7%
  Population Membrane Permeable-Phenotype (%): 0%
  Population Mitochondria Different-Phenotype (%): 100%
  Population Mitotic Cells (%): 45%
  Population Normal (%): 92%
  Population Pyknosed Nuclei (%): 81%
  Total Cell Count: 186
[5]
  Population Apoptotic (%): 56%
  Population Fragmented Nuclei (%): 18%
  Population Healthy Nuclei (%): 30%
  Population Hoechst High Intensity Objects (%): 16%
  Population Membrane Permeable-Phenotype (%): 1%
  Population Mitochondria Different-Phenotype (%): 75%
  Population Mitotic Cells (%): 43%
  Population Normal (%): 83%
  Population Pyknosed Nuclei (%): 51%
  Population Tubulin-Different-Phenotype (%): 43%
  Total Cell Count: 254
[6]
  Population Apoptotic (%): 11%
  Population Fragmented Nuclei (%): 12%
  Population Healthy Nuclei (%): 61%
  Population Hoechst High Intensity Objects (%): 3%
  Population Membrane Permeable-Phenotype (%): 4%
  Population Mitochondria Different-Phenotype (%): 17%
  Population Mitotic Cells (%): 88%
  Population Normal (%): 96%
  Population Pyknosed Nuclei (%): 26%
  Population Tubulin-Different-Phenotype (%): 31%
  Total Cell Count: 267
[7]
  Population Apoptotic (%): 74%
  Population Fragmented Nuclei (%): 12%
  Population Healthy Nuclei (%): 31%
  Population Hoechst High Intensity Objects (%): 12%
  Population Membrane Permeable-Phenotype (%): 4%
  Population Mitochondria Different-Phenotype (%): 96%
  Population Mitotic Cells (%): 25%
  Population Normal (%): 87%
  Population Pyknosed Nuclei (%): 56%
  Population Tubulin-Different-Phenotype (%): 98%
  Total Cell Count: 276
[8]
  Population Apoptotic (%): 72%
  Population Fragmented Nuclei (%): 6%
  Population Healthy Nuclei (%): 22%
  Population Hoechst High Intensity Objects (%): 6%
  Population Membrane Permeable-Phenotype (%): 5%
  Population Mitochondria Different-Phenotype (%): 87%
  Population Mitotic Cells (%): 28%
  Population Normal (%): 93%
  Population Pyknosed Nuclei (%): 70%
  Population Tubulin-Different-Phenotype (%): 97%
  Total Cell Count: 189
[9]
  Population Apoptotic (%): 56%
  Population Fragmented Nuclei (%): 18%
  Population Healthy Nuclei (%): 23%
  Population Hoechst High Intensity Objects (%): 19%
  Population Membrane Permeable-Phenotype (%): 4%
  Population Mitochondria Different-Phenotype (%): 54%
  Population Mitotic Cells (%): 43%
  Population Normal (%): 80%
  Population Pyknosed Nuclei (%): 58%
  Population Tubulin-Different-Phenotype (%): 45%
  Total Cell Count: 255
[10]
  Population Apoptotic (%): 41%
  Population Fragmented Nuclei (%): 20%
  Population Healthy Nuclei (%): 66%
  Population Hoechst High Intensity Objects (%): 3%
  Population Membrane Permeable-Phenotype (%): 5%
  Population Mitochondria Different-Phenotype (%): 12%
  Population Mitotic Cells (%): 58%
  Population Normal (%): 96%
  Population Pyknosed Nuclei (%): 12%
  Population Tubulin-Different-Phenotype (%): 30%
  Total Cell Count: 329
[11]
  Population Apoptotic (%): 80%
  Population Fragmented Nuclei (%): 18%
  Population Healthy Nuclei (%): 40%
  Population Hoechst High Intensity Objects (%): 11%
  Population Membrane Permeable-Phenotype (%): 1%
  Population Mitochondria Different-Phenotype (%): 97%
  Population Mitotic Cells (%): 19%
  Population Normal (%): 88%
  Population Pyknosed Nuclei (%): 41%
  Population Tubulin-Different-Phenotype (%): 97%
  Total Cell Count: 286
[12]
  Population Apoptotic (%): 82%
  Population Fragmented Nuclei (%): 5%
  Population Healthy Nuclei (%): 56%
  Population Hoechst High Intensity Objects (%): 7%
  Population Mitochondria Different-Phenotype (%): 89%
  Population Mitotic Cells (%): 17%
  Population Normal (%): 92%
  Population Pyknosed Nuclei (%): 38%
  Population Tubulin-Different-Phenotype (%): 99%
  Total Cell Count: 192

## CC(C)(C)c1cnc(CSc2cnc(NC(=O)C3CCNCC3)s2)o1 [BMS-387032]
[1]
  Population Apoptotic (%): 25%
  Population Fragmented Nuclei (%): 21%
  Population Healthy Nuclei (%): 51%
  Population Hoechst High Intensity Objects (%): 19%
  Population Membrane Permeable-Phenotype (%): 3%
  Population Mitochondria Different-Phenotype (%): 8%
  Population Mitotic Cells (%): 74%
  Population Normal (%): 80%
  Population Pyknosed Nuclei (%): 27%
  Population Tubulin-Different-Phenotype (%): 4%
  Total Cell Count: 507
[2]
  Population Apoptotic (%): 21%
  Population Fragmented Nuclei (%): 4%
  Population Healthy Nuclei (%): 85%
  Population Hoechst High Intensity Objects (%): 4%
  Population Membrane Permeable-Phenotype (%): 1%
  Population Mitochondria Different-Phenotype (%): 25%
  Population Mitotic Cells (%): 78%
  Population Normal (%): 95%
  Population Pyknosed Nuclei (%): 10%
  Population Tubulin-Different-Phenotype (%): 13%
  Total Cell Count: 981
[3]
  Population Apoptotic (%): 23%
  Population Fragmented Nuclei (%): 15%
  Population Healthy Nuclei (%): 51%
  Population Hoechst High Intensity Objects (%): 21%
  Population Membrane Permeable-Phenotype (%): 4%
  Population Mitochondria Different-Phenotype (%): 17%
  Population Mitotic Cells (%): 76%
  Population Normal (%): 78%
  Population Pyknosed Nuclei (%): 33%
  Population Tubulin-Different-Phenotype (%): 27%
  Total Cell Count: 549
[4]
  Population Apoptotic (%): 24%
  Population Fragmented Nuclei (%): 2%
  Population Healthy Nuclei (%): 86%
  Population Hoechst High Intensity Objects (%): 10%
  Population Membrane Permeable-Phenotype (%): 1%
  Population Mitochondria Different-Phenotype (%): 42%
  Population Mitotic Cells (%): 75%
  Population Normal (%): 90%
  Population Pyknosed Nuclei (%): 10%
  Population Tubulin-Different-Phenotype (%): 58%
  Total Cell Count: 880
[5]
  Population Apoptotic (%): 27%
  Population Fragmented Nuclei (%): 21%
  Population Healthy Nuclei (%): 53%
  Population Hoechst High Intensity Objects (%): 20%
  Population Membrane Permeable-Phenotype (%): 6%
  Population Mitochondria Different-Phenotype (%): 9%
  Population Mitotic Cells (%): 72%
  Population Normal (%): 79%
  Population Pyknosed Nuclei (%): 24%
  Population Tubulin-Different-Phenotype (%): 9%
  Total Cell Count: 451
[6]
  Population Apoptotic (%): 22%
  Population Fragmented Nuclei (%): 6%
  Population Healthy Nuclei (%): 87%
  Population Hoechst High Intensity Objects (%): 8%
  Population Membrane Permeable-Phenotype (%): 1%
  Population Mitochondria Different-Phenotype (%): 22%
  Population Mitotic Cells (%): 77%
  Population Normal (%): 91%
  Population Pyknosed Nuclei (%): 5%
  Population Tubulin-Different-Phenotype (%): 17%
  Total Cell Count: 934
[7]
  Population Apoptotic (%): 27%
  Population Fragmented Nuclei (%): 16%
  Population Healthy Nuclei (%): 45%
  Population Hoechst High Intensity Objects (%): 23%
  Population Membrane Permeable-Phenotype (%): 1%
  Population Mitochondria Different-Phenotype (%): 34%
  Population Mitotic Cells (%): 72%
  Population Normal (%): 76%
  Population Pyknosed Nuclei (%): 38%
  Population Tubulin-Different-Phenotype (%): 30%
  Total Cell Count: 494
[8]
  Population Apoptotic (%): 31%
  Population Fragmented Nuclei (%): 3%
  Population Healthy Nuclei (%): 83%
  Population Hoechst High Intensity Objects (%): 14%
  Population Membrane Permeable-Phenotype (%): 0%
  Population Mitochondria Different-Phenotype (%): 54%
  Population Mitotic Cells (%): 68%
  Population Normal (%): 85%
  Population Pyknosed Nuclei (%): 13%
  Population Tubulin-Different-Phenotype (%): 61%
  Total Cell Count: 828
